Test results as given in ChEMBL document CHEMBL1142096, “Reduced susceptibility of Haemophilus influenzae to the peptide deformylase inhibitor LBM415 can result from target protein overexpression due to amplified chromosomal def gene copy number” (2007).
In brackets after ≈: the same amount, converted by molar mass.

What was measured:
Type in all cases: functional
Haemophilus influenzae [1] = assay: Antimicrobial activity against Haemophilus influenzae NB65044 by broth microdilution method
In short: (§1)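 MIC by CLSI broth microdilution, twofold serial dilutions in HTM broth.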

Haemophilus influenzae [2] = assay: Antimicrobial activity against Haemophilus influenzae CDS01 mutant with acrB insertional inactivation by broth microdilution method; in short: as §1
Haemophilus influenzae [3] = assay: Antimicrobial activity against Haemophilus influenzae CDS23 mutant overexpressing Def by broth microdilution method; in short: as §1
Haemophilus influenzae [4] = assay: Antimicrobial activity against Haemophilus influenzae CDS40 mutant with acrB insertional inactivation by broth microdilution method; in short: as §1

## CCCC[C@H](CN(O)C=O)C(=O)N1CCC[C@H]1C(=O)Nc1ccc(F)c[n+]1[O-]
Haemophilus influenzae [1]
  MIC: 4 µg/mL (≈ 10.1 µM)
Haemophilus influenzae [2]
  MIC: 0.25 µg/mL (≈ 0.631 µM)
Haemophilus influenzae [3]
  MIC: 64 µg/mL (≈ 161 µM)
Haemophilus influenzae [4]
  MIC: 4 µg/mL (≈ 10.1 µM)

## CCC[C@@H]1C[C@@H](C(=O)N[C@@H]([C@H]2O[C@H](SC)[C@H](O)[C@@H](O)[C@H]2O)[C@H](C)Cl)N(C)C1 [CLINDAMYCIN]
Haemophilus influenzae [1]
  MIC: 8 µg/mL (≈ 18.8 µM)
Haemophilus influenzae [2]
  MIC: 0.5 µg/mL (≈ 1.18 µM)
Haemophilus influenzae [3]
  MIC: 4 µg/mL (≈ 9.41 µM)
Haemophilus influenzae [4]
  MIC: 0.5 µg/mL (≈ 1.18 µM)

## CN(C)[C@@H]1C(O)=C(C(N)=O)C(=O)[C@@]2(O)C(O)=C3C(=O)c4c(O)cccc4[C@@](C)(O)[C@H]3C[C@@H]12 [TETRACYCLINE]
Haemophilus influenzae [1]
  MIC: 0.5 µg/mL (≈ 1.13 µM)
Haemophilus influenzae [2]
  MIC: 0.5 µg/mL (≈ 1.13 µM)
Haemophilus influenzae [3]
  MIC: 0.5 µg/mL (≈ 1.13 µM)
Haemophilus influenzae [4]
  MIC: 0.5 µg/mL (≈ 1.13 µM)
